By IC50 is commonly meant the midpoint of a concentration-inhibition curve.

These results are taken from ChEMBL document CHEMBL1133862, “Synthesis and binding affinities of 2 beta-(3-iodoallyloxycarbonyl)-3 beta-(4-substituted-aryl)tropane analogues as ligands for the dopamine transporter studies” (Bioorg Med Chem Lett, 2001).

In assay [1] the target is Sodium-dependent dopamine transporter (Rattus norvegicus, UniProt P23977). The experiment in a line: Inhibition of [3H]WIN-35428 binding to Dopamine transporter in rat striatal synaptic membranes. Format: cell membranes, Membrane.
The target of assay [2] is Sodium-dependent dopamine transporter (Rattus norvegicus) (UniProt P23977). The assay can be described thus: Ratio of binding affinity of E isomer to that of Z isomer towards the dopamine transporter expressed as IC50(E)/IC50(Z). The method in brief: (§1)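 Ratio of IC50 values for the E and Z isomers bearing the same para substituent on the 3β-phenyl ring. Both IC50s come from rat striatal membrane competition binding against 3 nM [3H]WIN 35,428, with 13 concentrations from 10^-12 to 10^-4 M and (−)-cocaine defining nonspecific binding.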

For assay [3] the target is unchanged. The experiment in a line: Ratio of binding affinity of E isomer to that ofZ isomer towards the dopamine transporter expressed as IC50(E)/IC50(Z). The method in brief:
as §1

Chain of Sodium-dependent dopamine transporter (Rattus norvegicus) (P23977 whole entry): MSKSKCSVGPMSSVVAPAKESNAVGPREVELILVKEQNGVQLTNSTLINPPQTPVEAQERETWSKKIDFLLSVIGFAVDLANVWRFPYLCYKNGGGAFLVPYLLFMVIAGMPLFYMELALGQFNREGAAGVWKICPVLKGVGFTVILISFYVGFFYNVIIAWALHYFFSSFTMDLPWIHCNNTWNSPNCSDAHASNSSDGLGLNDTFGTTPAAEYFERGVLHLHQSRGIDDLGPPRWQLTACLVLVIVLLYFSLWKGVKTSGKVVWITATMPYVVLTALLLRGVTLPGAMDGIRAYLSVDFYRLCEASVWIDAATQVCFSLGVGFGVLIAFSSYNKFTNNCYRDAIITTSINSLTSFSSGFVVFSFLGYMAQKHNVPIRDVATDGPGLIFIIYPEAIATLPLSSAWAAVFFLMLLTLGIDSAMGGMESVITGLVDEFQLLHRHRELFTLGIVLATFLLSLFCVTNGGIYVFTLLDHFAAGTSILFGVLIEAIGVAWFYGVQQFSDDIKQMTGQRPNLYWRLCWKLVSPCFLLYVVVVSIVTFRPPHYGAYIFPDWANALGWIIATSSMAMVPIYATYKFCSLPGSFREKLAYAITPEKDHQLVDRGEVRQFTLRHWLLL
Chain of Sodium-dependent dopamine transporter (P23977 whole entry): as above

Regarding `Cc1ccc(C2CC3CCC(C2C(=O)OC/C=C/I)N3C)cc1` (stereo not drawn), the half-maximal inhibitory concentration (IC50) in assay [1] worked out at 190 nM.
With `CN1C2CCC1C(C(=O)OC/C=C\I)C(c1ccccc1)C2` (stereo not drawn), in assay [2], the Ratio stood at 2.84. Moreover, the IC50 in assay [1] is 308 nM.
For `CN1C2CCC1C(C(=O)OC/C=C/I)C(c1ccc(F)cc1)C2` (stereo not drawn), in assay [1], the IC50 came to 567 nM.
Turning to `CN1C2CCC1C(C(=O)OC/C=C/I)C(c1ccc(Cl)cc1)C2` (stereo not drawn), the IC50 in assay [1] turned out to be 46.6 nM. This IC50 is about 12-fold lower than that of the compound before.
With `CN1C2CCC1C(C(=O)OC/C=C\I)C(c1ccc(F)cc1)C2` (stereo not drawn), the Ratio in assay [3] was 1.59. This compound gave a 50% inhibitory concentration (IC50) in assay [1] of 356 nM.
For `CN1C2CCC1C(C(=O)OC/C=C/I)C(c1ccccc1)C2` (stereo not drawn), in assay [1], the IC50 came to 876 nM.
In the case of `CN1C2CCC1C(C(=O)OC/C=C\I)C(c1ccc(Cl)cc1)C2` (stereo not drawn), the Ratio in assay [3] was determined as 1.87. Besides, the IC50 in assay [1] is 24.9 nM.
In the case of `Cc1ccc(C2CC3CCC(C2C(=O)OC/C=C\I)N3C)cc1` (stereo not drawn), the Ratio in assay [3] was 4.84. This compound yielded an IC50 in assay [1] of 39.2 nM.
`COC(=O)C1C(c2ccc(Cl)cc2)CC2CCC1N2C/C=C/I` (stereo not drawn): the IC50 in assay [1] was found to be 6.1 nM.
